Assay outcomes: PubChem, several laboratories
Compounds with a hit are over-represented: about 2.8% of the library has one in this group of screens.
Yeast growth inh: chemicals that inhibit yeast BB579 growth in restrictive medium (lifespan-shortening candidates); S. cerevisiae BB579 growth, OD615, 48 h; inhibition, % at 10 µM; actives 0.51% (n = 140,000);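 active means inhibition above a set limit, 3 SD over the mean compound inhibition, cut at about 44% in these data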
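Assay system: S. cerevisiae DeaD strain BB579 yeast. Medium: CSMM-D restrictive synthetic medium containing dextrose (glucose). Times: 4 h cell preincubation, 48 h compound exposure, 30 °C humidified. Signal: OD615 turbidity measurement. Benchmarks: positive control amphotericin B 10 µg/mL.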
Yeast life ext: yeast lifespan extension; actives 0.68% (n = 130,000); inhibition of the nicotinamide effect, % at 10 µM; S. cerevisiae growth with nicotinamide, OD615; deaD strain in restrictive glucose medium;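 active means inhibition above a set limit, placed 3 SD over the median of all compounds, cut at about 26% in these data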;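 further: 0% = nicotinamide-treated wells and 100% = cells grown without nicotinamide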
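Assay system: engineered S. cerevisiae DeaD replicative-lifespan strain, galactose-grown log-phase cells; Buffer or medium: CSMM-D glucose medium, restrictive; Probe or stimulus: nicotinamide 1.5 mM; Compound: single dose 10 µM compound, 0.25% DMSO; Schedule: 4 h preincubation then 48 h treatment at 30 °C; Technique: OD615 measurement.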
bCat KO growth: beta-catenin-lacking colon tumor cell growth suppression. HCT116 beta-catenin knockout viability, CellTiter-Glo, 60 h; stronger effect = lower value. viability, % at 10 µM. actives 1.5% (n = 140,000);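 active means viability at or under a set limit, the compound median less 4 SD, cut at about 6% in these data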;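 further: 0% = Hyamine 1622 control at 20 µM and 100% = untreated cell control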
sdo1 growth: compounds rescuing growth of sdo1-depleted yeast, bone marrow failure model. S. cerevisiae sdo1-depleted JHY4D growth rescue, OD600 30 h; stronger effect = higher value; pdr5 snq2 efflux-pump mutant strain. z-score at 10 µM. actives 0.21% (n = 140,000). AID 817;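 active means z-score above 3 at both the 24 hr and the 30 hr optical density reads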;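 further: z-score against mean and SD of all compound wells on the same plate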
HCT116 PTEN-null: suppresses growth of cells with PTEN deletion. HCT116 PTEN-null viability, CellTiter-Glo, 60 h; stronger effect = lower value. viability, % at 10 µM. actives 1.2% (n = 140,000). AID 827;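 active means viability at or below a set limit, 4 SD under the median of all tested compounds, cut at about 3.7% in these data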;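 further: PTEN knockout HCT116 line with beta catenin targeted HCT116 as companion control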
sdo1 rescue conf: SDO1-depleted yeast growth rescue confirmation; S. cerevisiae JHY4D (SDO1-depleted) growth rescue, OD600, 30 h; stronger effect = higher value; efflux-deficient strain, SNQ2 and PDR5 mutated; AID 949; actives 44% (n = 440); OD recovery (test concentration not listed); shares compounds with sdo1 growth;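 active means yeast growth recovered at 30 hours, either rising with dose fitted slope above 0.001 or with average optical density gain above 0.07, some results past the limit were not filed as active; inactive means growth falling with dose or no effect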;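 further: gain in OD600 from 0 h to 30 h averaged across all seven doses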
Starred values were filed as active, the others as inactive; · = not tested or not shown.

SMILES	Yeast growth inh	Yeast life ext	bCat KO growth	sdo1 growth	HCT116 PTEN-null	sdo1 rescue conf
Cc1nc(NCCCn2ccnc2)c2ccccc2n1	18.1	-8.5	84.8	-0.49	84.3	·
CCCc1cc(=O)[nH]c(SCC(=O)N(C)CC(=O)Nc2ccccc2CC)n1	-66.8	-5.6	90.8	-0.92	95.1	·
O=C1CCC([N+](=O)[O-])C(c2ccc(Cl)cc2Cl)N1 (stereo not drawn)	-2.7	-1.0	100.3	0.48	96.8	·
COc1ccc(C(=O)N=c2nc3ccccn3s2)cc1	-29.1	-11.8	26.2	1.94	24.9	0.0855*
Cc1ccc(C(=O)Nc2onc(C)c2C#N)cc1	-33.2	-2.5	92.4	1.06	98.3	·
O=C(Nc1ccccc1)C1CC(=O)N(C2CCCCC2)C1 (stereo not drawn)	-28.8	-11.6	98.1	4.1*	86.4	0.0533
O=C1C(Nc2ccccc2)=C(N2CCCCC2)C(=O)c2ccccc21	30.0	-26.9	29.1	-2.05	35.3	·
CCS(=O)(=O)Nc1ccc(-c2nnc(SCC(=O)c3ccc(NC(C)=O)c(OC)c3)o2)cc1	-24.2	-12.7	88.3	2.72	94.7	0.061
CC(C)C1(C(C)C)OC(=O)c2ccccc21	-1.7	1.2	97.7	3.04*	96.4	0.0685
CC(OC(=O)c1ccncc1)C(=O)Nc1cc(S(=O)(=O)N2CCCCC2)ccc1Cl (stereo not drawn)	-44.4	1.2	94.6	-0.49	85.9	·
O=C(COc1ccc(Cl)cc1Br)NC(=O)NCc1ccccc1	-25.0	7.6	91.8	0.21	89.5	·
Cc1cccc(NC(=O)COC(=O)CNC(=O)C2CCCCC2)c1	2.7	-15.3	88.0	5.72*	91.8	0.0673
COc1ccc(S(=O)(=O)Nc2ccccc2C(F)(F)F)cc1	-38.0	25.0	102.9	-1.64	93.2	·
CCCCCn1c(=O)c(C(=O)OCC)c(O)c2ccccc21	9.8	21.7	87.0	-0.67	93.1	·
CCN(CC)S(=O)(=O)c1ccc(NC(=O)C(OC)c2ccccc2)cc1 (stereo not drawn)	-52.9	1.3	98.0	0.86	106.9	·
COc1ccc(OC)c(N2C(=O)CC(Cc3ccc(C)cc3)C2=O)c1 (stereo not drawn)	-19.2	·	90.9	0.76	98.0	·
COc1cc(/C=C/C(=O)c2ccc(NS(=O)(=O)c3ccc(C)cc3)cc2)cc(OC)c1O	-62.5	14.0	7.5	11.4*	6.2	0.0551
Cc1cc(C)c2sc(NNC(=O)c3ccc(S(=O)(=O)N4CCc5ccccc5C4)cc3)nc2c1	27.0	3.2	6.8	0.1	7.3	·
CCCc1nnc(NC(=O)C(CC)OC(=O)c2cc(C)nc3ccccc23)s1 (stereo not drawn)	-43.0	-14.2	104.5	12.2*	94.5	0.0392
O=C(CCN1C(=O)c2ccccc2C1=O)Nc1ccc2c(c1)OCCO2	-78.4	-8.6	84.5	1.74	98.1	0.0764*
Cc1ccc(-c2[nH]nc3c2C(c2ccc(OC(=O)N4CCOCC4)cc2)C(C#N)=C(N)O3)cc1 (stereo not drawn)	-64.5	-9.8	93.4	-0.28	104.3	·
O=C(CSc1nnc(SCC(=O)c2ccco2)s1)c1ccco1	-37.5	-15.9	94.8	2.55	92.3	0.0623
O=C(Cn1c2ccccc2c(=O)c2ccccc21)N/N=C/c1cc([N+](=O)[O-])ccc1N1CCCCCC1	-15.2	-10.9	10.9	1.06	10.5	·
CCN(CC)S(=O)(=O)c1ccc(C(=O)Nc2cc3oc4ccccc4c3cc2OC)cc1	-25.3	3.8	80.8	1.19	81.8	0.0201
CCC(C)(C)c1ccc(OCCN2C(=O)NC(C)(C)C2=O)cc1	-9.0	-4.9	84.6	0.44	87.8	·
CC1(C)C(=O)OC(c2ccccc2)C2(CCCC2)C1=O (stereo not drawn)	-5.8	-0.3	106.0	3.24*	109.4	0.061
CCCc1cc(=O)n2[nH]c(-c3ccccc3)cc2n1	-23.5	-8.9	98.1	0.3	106.7	·
COc1ccc(C(=O)NCCc2cn3ccc(C)cc3n2)cc1	17.8	-1.0	99.3	1.08	98.2	0.0813*
